Here are results for ten compounds from ChEMBL document CHEMBL3580655, “Identification of a Potent Inhibitor of CREB-Mediated Gene Transcription with Efficacious in Vivo Anticancer Activity” (J Med Chem, 2015).

Test [1] can be described thus: Inhibition of CREB-mediated gene transcription in human HEK293T cells transfected with pCRE-RLuc by renilla luciferase reporter assay. Format: cell-based. The settings on record: HEK-293T. For orientation: A reporter such as luciferase makes a cellular process visible.
The test system of a further test is MCF7. Description: Antiproliferative activity against human MCF7 cells assessed as inhibition of cell growth after 72 hrs by MTT assay. Format: functional. The settings on record: MCF7, 72 h. The procedure, abridged: (§1)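 Cells seeded, allowed to attach overnight, then exposed to a range of concentrations for 72 h. MTT 0.5 mg/mL in complete medium, 3 h at 37 °C, formazan dissolved in DMSO, absorbance 570 nm. Percent growth = 100×(treated−time-zero)/(medium control−time-zero). GI50 from nonlinear regression of the growth–concentration curve. Mean ± SD of at least two independent experiments in duplicate; highest concentration 100 μM.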
(In general: Formazan colour is commonly taken as a measure of viable cells.)

For another test, the system named is A549. Description: Antiproliferative activity against human A549 cells assessed as inhibition of cell growth after 72 hrs by MTT assay. The following applies: A549, 72 h. Format: functional. The procedure, abridged:
as §1

A further test relates to MDA-MB-231. The test is described as follows: Antiproliferative activity against human MDA-MB-231 cells assessed as inhibition of cell growth after 72 hrs by MTT assay. The following applies: MDA-MB-231, 72 h. Type of test: functional. Summed up:
as §1

In the next test the test system is MDA-MB-468. The test is described as follows: Antiproliferative activity against human MDA-MB-468 cells assessed as inhibition of cell growth after 72 hrs by MTT assay. Type of test: functional. The settings on record: MDA-MB-468, 72 h. Summed up: as §1
Test [2] has as its target Cellular tumor antigen p53 (Homo sapiens) (UniProt P04637). Description: Inhibition of P53 (unknown origin) transfected in human HEK293T cells assessed as inhibition of forskolin-stimulated gene transcription at > 1 uM after 30 mins by CRE-RLuc complementation assay. Format: cell-based. The following applies: HEK-293T. Summed up: (§2)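 HEK 293T cells transfected with the relevant plasmid combinations (VP16-CREB: VP16 activation domain fused to full-length CREB; or p53), then exposed to a range of concentrations before Renilla luciferase measurement. Activity normalized to protein concentration, expressed as RLU/μg protein.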

For test [3] the target is unchanged. The test is described as follows: Inhibition of P53 (unknown origin) transfected in human HEK293T cells assessed as inhibition of forskolin-stimulated gene transcription after 30 mins by CRE-RLuc complementation assay. The following applies: HEK-293T. Type of test: cell-based. The procedure, abridged:
as §2

A further test concerns HEK-293T. Description: Inhibition of CREB-mediated gene transcription in human HEK293T cells assessed as inhibition of forskolin-stimulated Nurr1/NR4A2 transcription at 1000 nM after 1 hr by qRT-PCT analysis. Format: cell-based. Summed up:
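HEK 293T cells exposed to a range of compound concentrations for 1 h, then DMSO or forskolin (10 μM) for 45 min. Nurr1/NR4A2 transcript level measured by qRT-PCR as relative mRNA.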

Activity calls are given as the source filed them. The rule behind the calls is not given here.

By IC50 is commonly meant the midpoint of a concentration-inhibition curve. Broadly, the GI50 is the concentration giving 50% growth inhibition.

Sequence of Cellular tumor antigen p53 (Homo sapiens) (P04637 whole entry, looked up, the tested form may be a part): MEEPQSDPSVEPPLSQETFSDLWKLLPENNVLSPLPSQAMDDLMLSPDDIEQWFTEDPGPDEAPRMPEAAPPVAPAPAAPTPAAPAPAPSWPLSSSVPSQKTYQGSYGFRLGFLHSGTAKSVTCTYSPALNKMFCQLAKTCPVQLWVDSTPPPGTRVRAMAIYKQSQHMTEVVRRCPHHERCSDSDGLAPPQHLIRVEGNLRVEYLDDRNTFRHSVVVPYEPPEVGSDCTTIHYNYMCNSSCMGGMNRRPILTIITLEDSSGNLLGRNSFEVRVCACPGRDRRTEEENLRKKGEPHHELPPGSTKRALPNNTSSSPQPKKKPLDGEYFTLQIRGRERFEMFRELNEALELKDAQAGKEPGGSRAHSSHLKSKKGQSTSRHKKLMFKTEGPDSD

In test [1], `NCCCOc1ccccc1C(=O)NCCCOc1cc2ccccc2cc1C(=O)Nc1ccc(Cl)cc1O` displayed an IC50 of 5300 nM. Besides, the GI50 in the test with MCF7 stood at 2660 nM; in the test with A549, 2320 nM; in the test on MDA-MB-231, 5820 nM; in the test with MDA-MB-468 it was 2320 nM.
In turn, `NCCOc1cc2ccccc2cc1C(=O)NCCOc1cc2ccccc2cc1C(=O)Nc1ccc(Cl)cc1O` registered an IC50 in test [1] of 300 nM. Further, the 50% growth inhibitory concentration (GI50) turned out to be 810 nM with MCF7, 1160 nM in the test with A549, 1210 nM in the test with MDA-MB-231 and 250 nM with MDA-MB-468.
For `CNCCCOc1cc2ccccc2cc1C(=O)NCCCOc1cc2ccccc2cc1C(=O)Nc1ccc(Cl)cc1O`, the IC50 in test [1] came to 18500 nM. In addition, the GI50 in the test on MCF7 came to 1650 nM; in the test on A549, 260 nM; with MDA-MB-231 it was 260 nM; with MDA-MB-468, 200 nM.
In test [1], `O=C(NCCCOc1cc2ccccc2cc1C(=O)Nc1ccc(Cl)cc1O)c1cc2ccccc2cc1OCCCO` yielded an IC50 of 7300 nM. Besides, the GI50 in the test with MCF7 worked out at 29000 nM; in the test on A549, 39200 nM; in the test with MDA-MB-231, 82700 nM; with MDA-MB-468, 10200 nM.
Take `NCCCOc1cc2ccccc2cc1C(=O)NCCCOc1ccccc1C(=O)Nc1ccc(Cl)cc1O`: in test [1], the IC50 worked out at 10000 nM. For the same compound, the 50% growth inhibitory concentration (GI50) with MCF7 came out at 2300 nM; in the test with A549 it was 2440 nM; with MDA-MB-231, 4610 nM; in the test on MDA-MB-468, 1820 nM.
Regarding `NCCCOc1cc2ccccc2cc1C(=O)NCCOc1cc2ccccc2cc1C(=O)Nc1ccc(Cl)cc1O`, the inhibition result in test [2] is “Active”. Besides, the inhibition entry in test [3] is “inactive”.
Consider `NCCCOc1cc2ccccc2cc1C(=O)NCCCOc1cc2ccccc2cc1C(=O)Nc1ccc(Cl)cc1O`, for which the 50% growth inhibitory concentration (GI50) was 140 nM with MCF7, 290 nM in the test with A549, 370 nM in the test with MDA-MB-231 and 220 nM with MDA-MB-468. Also, in the test with HEK-293T, the inhibition result was “Active”.
On to `NCCOc1cc2ccccc2cc1C(=O)NCCCOc1cc2ccccc2cc1C(=O)Nc1ccc(Cl)cc1O`, for which, in test [1], it took 5230 nM to reach half-maximal inhibition (IC50). The 50% growth inhibitory concentration (GI50) with MCF7 is 1890 nM; in the test on A549 it was 2170 nM; in the test with MDA-MB-231 it was 2710 nM; in the test with MDA-MB-468, 1850 nM.
In turn, `NCCCOc1cc2ccccc2cc1C(=O)NCCCOc1cc2ccccc2cc1C(=O)Nc1ccc(Cl)cc1` returned a half-maximal inhibitory concentration (IC50) in test [1] of 4690 nM. For the same compound, the 50% growth inhibitory concentration (GI50) in the test on MCF7 is 1720 nM; in the test on A549, 950 nM; in the test with MDA-MB-231, 1000 nM; in the test with MDA-MB-468, 1620 nM.
On to `O=C(NCCCOc1cc2ccccc2cc1C(=O)Nc1ccc(Cl)cc1O)c1cc2ccccc2cc1OCCCN1CCOCC1`, for which the IC50 in test [1] is above 50000 nM. For the same compound, the GI50 was above 100000 nM with MCF7, above 100000 nM in the test on A549, above 100000 nM in the test with MDA-MB-231 and 13700 nM in the test with MDA-MB-468.
